# Only some compounds are listed: those with a hit (about 2.9% of all), similar ones and a draw of the others.
# DENV2 CPE rescue: inhibitors of DENV2 cytopathic effect. DENV2-infected cells, cytopathic effect rescue, plate reader. CPE inhibition, % at 9.99 µM. 350,000 compounds, 1.7% hits; in the data active means CPE inhibition above about 20%, passing the limit was not always enough; inconclusive means no clear call, values can overlap the other calls; tested in BHK-21 cells;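 further: 0% = median of neutral control wells and 100% = median of positive control wells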
# CAL PDZ FP-1: blocks peptide binding to human CAL PDZ domain; Q9HD26; purified CAL PDZ, TMR-peptide fluorescence polarization, 1 h; inhibition, % at 20 µM; 330,000 compounds, 0.02% hits; AID 504414;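 active means highest replicate inhibition of at least 40%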;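 further: plate controls were DMSO neutral control wells for no effect and unlabeled competitor peptide control wells for full effect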
#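 Test system: purified CerCALP PDZ construct; Compound dosing: one concentration, 20 µM compound; Also added: TMR-labelled reporter peptide T*-PRC34 bound in PDZ groove; Read-out: inhibition from polarization loss; Controls: unlabelled peptide and DMSO controls; Signal: FP readout, S and P plane fluorescence; Incubation: 1 h at RT.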
# SIRT5 block: inhibitors of human sirtuin-5 desuccinylase | Purified SirT5, succinyl-peptide AMC, trypsin-coupled fluorescence | inhibition, % at 15 µM | 330,000 compounds, 1.1% hits | AID 652115; in the data active means inhibition above about 15%; inconclusive means no clear call, values can overlap the other calls
# CAL PDZ FP-2: inhibitors of human CAL PDZ peptide binding | inhibition, % at 24.9 µM | Q9HD26 | 300,000 compounds, 0.92% hits | AID 602252 | purified CAL PDZ, TMR-peptide fluorescence polarization, 1 h;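 active means mean inhibition of at least 30% with at least half of replicates also reaching 30%; inconclusive means no clear call, values can overlap the other calls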;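 further: 0% = DMSO neutral control and 100% = excess unlabeled competitor peptide PRC23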
# ERAP1 inh: blocks human ERAP1 aminopeptidase activity; Q9NZ08; recombinant ERAP1, Leu-AMC fluorescence, 60 min; inhibition, % at 10.7 µM; 340,000 compounds, 0.15% hits;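 active means mean replicate inhibition of at least 30%, or all replicates individually reaching that 30% level; inactive means mean below 30% and not every replicate reaching it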;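 further: 0% = neutral control wells and 100% = L-leucinethiol positive control wells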
# Target sequence (Q9NZ08 whole entry, looked up): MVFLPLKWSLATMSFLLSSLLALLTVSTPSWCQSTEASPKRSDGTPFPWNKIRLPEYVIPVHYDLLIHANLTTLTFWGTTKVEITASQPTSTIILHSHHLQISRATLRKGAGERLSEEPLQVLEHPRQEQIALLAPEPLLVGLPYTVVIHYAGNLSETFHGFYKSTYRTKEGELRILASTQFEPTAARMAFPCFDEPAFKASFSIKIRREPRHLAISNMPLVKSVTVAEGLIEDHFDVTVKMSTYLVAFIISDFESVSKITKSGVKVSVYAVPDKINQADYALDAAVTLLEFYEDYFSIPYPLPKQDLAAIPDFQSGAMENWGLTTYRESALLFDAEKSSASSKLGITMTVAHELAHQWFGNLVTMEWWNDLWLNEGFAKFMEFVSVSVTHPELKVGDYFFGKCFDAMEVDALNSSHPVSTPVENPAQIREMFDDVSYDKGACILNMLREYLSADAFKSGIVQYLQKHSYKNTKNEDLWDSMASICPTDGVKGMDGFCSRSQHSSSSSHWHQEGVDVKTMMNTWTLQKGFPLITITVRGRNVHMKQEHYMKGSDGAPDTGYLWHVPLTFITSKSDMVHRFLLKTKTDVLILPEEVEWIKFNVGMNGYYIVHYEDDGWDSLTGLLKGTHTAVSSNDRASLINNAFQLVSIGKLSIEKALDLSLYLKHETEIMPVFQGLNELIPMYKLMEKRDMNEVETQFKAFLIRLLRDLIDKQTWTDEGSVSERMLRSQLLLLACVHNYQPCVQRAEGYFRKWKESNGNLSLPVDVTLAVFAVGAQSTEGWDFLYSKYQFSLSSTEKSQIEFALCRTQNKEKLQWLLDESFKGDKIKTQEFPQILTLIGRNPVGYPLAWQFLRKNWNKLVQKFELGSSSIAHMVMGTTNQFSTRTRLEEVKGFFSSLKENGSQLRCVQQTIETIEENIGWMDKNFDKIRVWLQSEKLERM
# S100A4 inh HTS: blocks human S100A4 binding to myosin IIA peptide | 360,000 compounds, 0.14% hits | S100A4/TAMRA-MyoIIA peptide fluorescence polarization | inhibition, % at 10.7 µM | P26447 | AID 652163;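 active means mean inhibition of at least 70% across replicates, with every replicate also reaching that level; inconclusive means mean inhibition reaches 70% but some replicates fall short; inactive means mean inhibition below 70%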
#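 Material: S100A4 monomer protein / Buffer or medium: 50 mM HEPES pH 7.2, 10 mM CaCl2, 100 mM KCl / Times: 5 min incubation before reading / Benchmarks: neutral control DMSO, positive control TFP / Reagent: labelled myosin peptide probe, 5 nM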
# Numbers without * were called inactive; ? = inconclusive; . = no result shown; ! = not confirmed by another sample.
SMILES,DENV2 CPE rescue,CAL PDZ FP-1,SIRT5 block,CAL PDZ FP-2,ERAP1 inh,S100A4 inh HTS
Cc1ccc(S(=O)(=O)N(C)C[C@H]2OCCCC[C@@H](C)Oc3ccc(NC(=O)CCCN(C)C)cc3C(=O)N([C@@H](C)CO)C[C@@H]2C)cc1,-7,.,-4,.,-2,3
CCCNC(=O)C[C@H]1CC[C@H]2[C@@H](COc3ccc(NS(=O)(=O)c4ccccc4C)cc3C(=O)N2C)O1,-2,.,0,.,1,-9
C[C@H](CO)N1C[C@H](C)[C@H](CN(C)C(=O)Nc2cccc3ccccc23)Oc2ccc(NS(=O)(=O)c3ccc(Cl)cc3)cc2C1=O,-4,.,6,.,1,9
COc1ccccc1C#Cc1ccc2c(c1)[C@H]1[C@H](CCN1C(=O)c1ccc(F)cc1)[C@@H](CO)N2,54*,.,18*,.,0,0
CCn1nnnc1SCC(=O)c1cc(OC)ccc1OC,.,0,.,41*,.,.
Cc1noc(C)c1S(=O)(=O)Nc1ccc2c(c1)C(=O)N([C@@H](C)CO)C[C@H](C)[C@@H](CN(C)C(=O)c1ccncc1)OCCCC[C@H](C)O2,-6,.,-4,.,0,-2
C[C@@H]1CN([C@H](C)CO)C(=O)c2cc(NC(=O)c3ccncc3)ccc2O[C@@H](C)CCCCO[C@@H]1CN(C)S(=O)(=O)c1ccc(Cl)cc1,-1,.,13,.,1,-32
C[C@H](CO)N1C[C@H](C)[C@@H](CN(C)C(=O)c2ccccc2F)Oc2ncc(-c3ccccc3)cc2C1=O,-3,.,3,.,.,2
CO[C@H]1CN(C)C(=O)c2ccc(NC(C)=O)cc2OC[C@H](C)N(Cc2ccccc2C(=O)O)C[C@@H]1C,-4,.,1,.,-2,7
Cc1ccc(S(=O)(=O)N[C@@H]2CC[C@@H](CC(=O)O)O[C@H]2CO)cc1,2,.,0,.,-2,1
C[C@H](CO)N1C[C@H](C)[C@@H](CN(C)Cc2ccccc2)Oc2ccc(N(C)C)cc2CC1=O,6,.,-3,.,0,-2
C[C@@H]1CN([C@@H](C)CO)C(=O)c2cccc(NS(=O)(=O)c3cn(C)cn3)c2O[C@H]1CN(C)CC1CCCCC1,33*,.,-4,.,3,-2
Cc1ccc(S(=O)(=O)Nc2ccc3c(c2)C(=O)N([C@@H](C)CO)C[C@@H](C)[C@H](CN(C)S(=O)(=O)c2ccccc2)OCCCC[C@@H](C)O3)cc1,9,.,9,.,0,-2
Cc1ccc(OCCCCn2ccnc2C)c(C)c1,-3,7,-2,79*,-2,-17
COc1ccccc1CNC(=O)C[C@H]1C[C@H]2c3cc(NC(=O)c4cccnc4)ccc3O[C@H]2[C@H](CO)O1,12,.,-4,.,3,-12
COc1ccc(NC(=O)Nc2ccc3c(c2)CC(=O)N([C@H](C)CO)C[C@@H](C)[C@H](CN(C)Cc2ccccc2)O3)cc1,-13,.,5,.,0,-2
O=C(N[C@H]1CC[C@@H](CCNS(=O)(=O)c2ccc(F)cc2)O[C@@H]1CO)C1CCC1,-5,.,18*,.,-2,11
Cc1ccc(S(=O)(=O)N(C)C[C@H]2Oc3ccc(NC(=O)CCC(F)(F)F)cc3C(=O)N([C@@H](C)CO)C[C@@H]2C)cc1,5,.,1,.,0,28
Cc1noc(C)c1NC(=O)Nc1ccc2c(c1)C(=O)N([C@@H](C)CO)C[C@H](C)[C@@H](CN(C)Cc1ccccc1)O2,29*,.,-43,.,3,-2
O=C(NCCc1ccccc1)[C@@H]1[C@@H](CO)[C@@H]2Cn3c(ccc(-c4ccccc4)c3=O)[C@H]1N2,1,.,-37,.,0,-4
COc1ccc(NC(=O)Nc2ccc3c(c2)C(=O)N([C@@H](C)CO)C[C@@H](C)[C@@H](CN(C)Cc2ccc(-c4ccccc4)cc2)O3)cc1,8,.,17*,.,-4,-12
COc1ccccc1-[n+]1c(C)cc(/C=C2\Sc3ccccc3N2C)cc1C,15,4,9,53*,15,-4
CC(=O)Nc1ccc(C=NNc2ccc([N+](=O)[O-])cc2S(=O)(=O)Nc2ccccc2C(=O)O)cc1,1,0,26*,-4,-25,-2
Cc1nn(Cc2c(F)c(F)c(F)c(F)c2F)c(C)c1NC(=O)c1nn(C)cc1Br,-1,-1,2,.,1,0
CCC(=O)N/C(N)=N/c1nc(C)c2cc(C)c(C)cc2n1,-5,.,18*,.,.,24
SMILES,DENV2 CPE rescue,CAL PDZ FP-1,SIRT5 block,CAL PDZ FP-2,ERAP1 inh,S100A4 inh HTS
C[C@H](CO)N1C[C@H](C)[C@@H](CN(C)Cc2ccc(Oc3ccccc3)cc2)Oc2ccc(NC(=O)C3CC3)cc2C1=O,8,.,18*,.,0,-2
COCC#Cc1cnc2c(c1)C(=O)N([C@@H](C)CO)C[C@H](C)[C@H](CN(C)Cc1ccc(F)cc1)O2,2,.,3,.,4,-5
Cc1ccc(S(=O)(=O)Nc2ccc3c(c2)C(=O)N([C@@H](C)CO)C[C@@H](C)[C@@H](CN(C)CC2CCCCC2)OCCCC[C@H](C)O3)cc1,-1,.,17*,.,-1,2
COCC(=O)Nc1ccc2c(c1)[C@H]1C[C@H](CC(=O)NC3CCCC3)O[C@@H](CO)[C@H]1O2,4,.,1,.,1,-5
C[C@H](CO)N1C[C@H](C)[C@H](CN(C)CC2CC2)Oc2cc(-c3cccc(C#N)c3)ccc2S1(=O)=O,4,.,1,.,1,-5
O=C(C[C@H]1C[C@@H]2c3cc(NC(=O)Nc4ccc(C(F)(F)F)cc4)ccc3O[C@@H]2[C@@H](CO)O1)NCc1ccc2c(c1)OCO2,-3,.,25*,.,0,-4
CN1C(=O)c2cc(NS(=O)(=O)c3cccc(F)c3)ccc2OC[C@@H]2O[C@@H](CC(=O)O)CC[C@H]21,-5,.,3,.,-4,-7
CCOC(=O)C1(Cc2ccccc2)CCCN(C2CCN(C(C)=O)CC2)C1 (centres undefined),6,1,23*,-4,-1,-39
COc1ccccc1NC(=O)Cc1cccs1,.,-1,.,2,.,.
COc1ccc(Cc2nc3ccc(C(=O)N(C)C(C)c4ccon4)cc3o2)cc1 (centres undefined),-1,1,-5,34*,-1,6
Nc1ccc(Cc2ccc(N)c(C(=O)O)c2)cc1C(=O)O,.,-2,45*,-6,3,-2
CCCCn1nnc(NC(=O)c2ccc([N+](=O)[O-])cc2Cl)n1,-1,0,-5,67*,-1,6
O=C(O)CSc1nc2c(c(C(F)(F)F)n1)CCCC2,-1,0,9,78*!,-1,2
CCOC(=O)C1(C)CCCN1C(=O)c1ccc(OC)c(F)c1 (centres undefined),-10,.,.,.,-1,-1
Cc1ccc(NC(=O)COCC(=O)Nc2ccc(C)cc2)cc1,6,1,0,-3,5,4
C[C@@H]1CN([C@H](C)CO)C(=O)c2cc(NC(=O)Nc3ccc(C(F)(F)F)cc3)ccc2O[C@H]1CN(C)Cc1ccc(Cl)c(Cl)c1,12,0,5,37*,-2,-11

# Screens from PubChem BioAssay.
